Consider 43 compounds from PubChem BioAssay AID720702 (The Scripps Research Institute Molecular Screening Center, 2013).

Each structure is given as a SMILES string. Hit rate of the full screen: of about 370,000 compounds, about 1,200 (0.32%) were called active.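 Rule for the calls: active = inhibition above the mean of all tested compounds plus 3 SD, set per campaign (cut at about 25% in these data); inactive = the rest.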 For the sample, actives were picked, then their nearest neighbours and some compounds at random.

Tyrosyl-DNA phosphodiesterase 2 (Homo sapiens), sequence (O95551 whole entry, looked up): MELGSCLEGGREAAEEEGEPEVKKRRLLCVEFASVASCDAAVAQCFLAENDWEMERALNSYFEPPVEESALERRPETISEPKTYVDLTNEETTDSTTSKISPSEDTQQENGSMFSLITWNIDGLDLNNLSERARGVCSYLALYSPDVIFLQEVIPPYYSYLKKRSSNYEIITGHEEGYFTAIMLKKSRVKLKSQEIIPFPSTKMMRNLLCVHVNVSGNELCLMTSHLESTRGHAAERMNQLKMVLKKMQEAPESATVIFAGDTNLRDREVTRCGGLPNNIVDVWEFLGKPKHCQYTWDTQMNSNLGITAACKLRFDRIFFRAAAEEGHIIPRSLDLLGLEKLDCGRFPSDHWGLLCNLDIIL

This experiment addresses Tyrosyl-DNA phosphodiesterase 2 (Homo sapiens) (UniProt O95551). In words: blockers of TDP2 phosphodiesterase activity – biochemical, epi absorbance, recombinant enzyme, primary screen (AID 720702).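 Note: 0% = DMSO with enzyme and 100% = buffer with substrate but no TDP2.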 The conditions noted are these: recombinant TDP2, T5PNP hydrolysis, p-nitrophenol absorbance 415 nm; at 12.8 µM; active compounds read high. The method, boiled down: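 Assay system: recombinant human TDP2 / Reagent: T5PNP substrate at 5 mM, a TopII-DNA adduct mimic / Measured by: epi absorbance from released p-nitrophenol / Evaluation: % inhibition relative to enzyme-containing and enzyme-free wells / Control set: enzyme-free and DMSO wells / Replicates: each compound tested once, singlicate / Schedule: enzyme reaction with compound for 2 h at 37 °C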
For the compound `CCC(=O)Nc1ccc2nn(-c3ccc(F)cc3)nc2c1`, the inhibition (as a rule, the relative decrease from the control value, in per cent) is -12.3% (inactive).

For the compound `C=CCN=C1NC(c2ccccc2)C(C(=O)OC)=C(C)N1Cc1ccc(C(F)(F)F)cc1` (stereo not drawn), the inhibition is -7.84% (inactive).

Turning to `O=C1Nc2ccccc2OC1CC(=O)N1CCCCCCC1` (stereo not drawn), the inhibition is 4.41% (inactive). In the case of `Cc1cccc(C(=O)OCC(=O)Nc2sccc2C(N)=O)c1C`, the inhibition is -12.7% (inactive). As to `C=CCN(Cc1ccc2c(c1)OCO2)C(C#CC1CC1)C(C)(C)C` (stereo not drawn), the inhibition was 0.99% (inactive). With `CN(C)C(=O)N1CCN(C(=O)[C@@H](Cc2ccccc2)NC(=O)[C@H]2O[C@@H](n3ccc(N)nc3=O)[C@H](O)[C@@H]2O)CC1`, the inhibition was 8.58% (inactive). `CC[C@@H](CCC(=O)N(c1ccccc1)c1ccccc1)C1CC1`: the inhibition is -0.32% (inactive). With `CCOc1ccc(C(c2c(C)[nH][nH]c2=O)c2c(C)[nH][nH]c2=O)cc1OCC`, the inhibition is 25.3% (active). The same measure for `O=C1c2ccccc2-c2ncnc3c(N4CCOCC4)cc(N4CCOCC4)c1c23`: -13.8% (inactive); for `O=C(NCCCc1ccccc1)[C@H](Cc1ccccc1)NC1(C(=O)NCCc2c[nH]c3ccccc23)CCC1`: 2.05% (inactive).

Consider `COc1ccc(-c2csc(Nc3ccc(O)cc3)n2)cc1`, for which the inhibition was 26.4% (active).

`Cc1ccc(S(=O)(=O)N2CCC(C(=O)NCCC3=CCCCC3)CC2)cc1C`: the inhibition is 33.1% (active). Consider `CC1=NN(C(=O)Cc2ccc(C)cc2)C(O)(c2cccnc2)C1` (stereo not drawn), for which the inhibition is -0.61% (inactive).

In the case of `O=C(C1CCCN1S(=O)(=O)c1ccccc1)N1CCc2ccccc2C1` (stereo not drawn), the inhibition is -6.17% (inactive).

As for `O=C(N[C@H](C(=O)N1CCC[C@H]1C(=O)NCCc1ccccc1Cl)c1ccccc1)c1ccccc1`, the inhibition is 3.26% (inactive). For `COc1ccc(-c2ccc3nnc(SCC(=O)Nc4ccc(NC(C)=O)cc4)n3n2)cc1`, the inhibition was -3.62% (inactive). `O/N=C(\C[n+]1ccccc1)c1ccc(Br)cc1`: the inhibition is -4.49% (inactive). The same measure for `COc1ccc(Cl)cc1NC(=O)CN1CCN(C(=O)N2CCOCC2)CC1`: 5.78% (inactive). In the case of `Cc1cc(S(=O)(=O)NC2CCCCC2)ccc1OCC(=O)NCc1cccnc1` it was -6.47% (inactive); in that of `O=C(NCc1ccccc1)[C@H]1CCCN1C(=O)[C@@H]1CCCN1C(=O)c1ccc(Cl)cc1Cl`, -1.81% (inactive); in that of `COc1cc(/C=C/C(=O)n2cnc3ccccc32)cc(OC)c1OC`, -7.12% (inactive).

As for `Cc1ccc(OCCCCN2CCCCC2)c(Br)c1`, the inhibition was 5.22% (inactive).

Regarding `Brc1ccc(COCCc2cn(Cc3ccccc3)c3ccccc23)cc1`, the inhibition was -2.78% (inactive). In the case of `CCN(CC)CCCC(C)n1c2nc(=O)[nH]c(=O)c-2nc2cc(Cl)ccc21` (stereo not drawn) it was 24.6% (active); in that of `O=C1OC(Oc2ccc(Br)cc2)(c2ccccc2)c2ccccc21` (stereo not drawn), -5.92% (inactive). Take `COC1=C(N2CCOCC2)C(=O)c2ccccc2C1=O`: the inhibition was 36.8% (active). The same measure for `CSc1nnc(-c2ccncc2)n1CCCN1CCCC1=O`: 3.44% (inactive); for `Cc1cc(C)c(S(=O)(=O)NN=C2c3ccccc3[C@H]3Cc4csc[n+]4[C@@H]23)c(C)c1`: 25.7% (active); for `Cc1cc(C)n2ncc(C(=O)Nc3ccc4c(c3)OCCO4)c2n1`: -3.81% (inactive). `Nn1cnnc1N/N=C/c1cc([N+](=O)[O-])c(Cl)cc1Cl`: the inhibition is 39.5% (active). The same measure for `CC(=O)CCS(=O)(=O)c1ccc(C)c(C)c1`: -9.65% (inactive); for `CCCCc1c(O)nc2n(c1=O)CCS2`: 7.5% (inactive).

Turning to `CCN1C(=O)c2cccc3c(S(=O)(=O)Nc4ccccc4O)ccc1c23`, the inhibition is -2.02% (inactive).

Take `C=CCN1C(=O)[C@@H](CC(=O)NCCCCc2ccccc2)[C@]2(C(=O)OCC)CCCCC/C=C/12`: the inhibition was 3.84% (inactive).

In the case of `COC(=O)[C@]12C[C@H](CC(=O)NCCc3ccccc3OC)C(=O)N(Cc3ccccc3)C1=C[C@H](C(C)C)O[C@@H]2C1CC1`, the inhibition is -7.01% (inactive). In the case of `Cc1ccccc1NC(=O)C(C)OC(=O)CCC(=O)N(CC(C)C)c1c(N)n(CC(C)C)c(=O)[nH]c1=O` (stereo not drawn), the inhibition is -3.56% (inactive). As for `O=C(CSc1nc2sc3c(c2c(=O)n1-c1ccccc1)CCCC3)NN=Cc1ccc(OCc2ccccc2)cc1`, the inhibition is 8.18% (inactive).

On to `CCOC(=O)c1ccc(NC(=O)c2c(N)n(C)c(=O)[nH]c2=O)cc1`, for which the inhibition is 3.07% (inactive). For the compound `COc1ccc(-n2c(SCC(=O)Nc3ccc4c(c3)OCCO4)nnc2-c2ccc(Cl)cc2)cc1`, the inhibition was -7.72% (inactive). For `Oc1c(C=Nc2cccc3nsnc23)ccc2ccccc12`, the inhibition was 59.5% (active). The same measure for `COc1ccc(NC2=CC(=S)NC(C)(C)C2)cc1`: -0.55% (inactive); for `O=C(OCC(=O)N1CCN(c2ccccc2)CC1)c1ccc([N+](=O)[O-])s1`: 31.9% (active). Consider `CCCCNC(=O)C[C@H]1C[C@@]2(C(=O)OC)C(=C[C@H](COCc3ccccc3)O[C@@H]2C)N(Cc2ccc(Cl)cc2Cl)C1=O`, for which the inhibition was -0.01% (inactive).
